Activity calls are given as the source filed them. The calls are words filed in the database; no cut-off is given here.
Experiments:
[1] = system: Drosophila melanogaster; assay: Adulticidal activity against adult Drosophila melanogaster (males/females 1:1 ratio) assessed as mortality measured after 3 hr; assay type: functional
Method in brief: (§1)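 Topical dose applied to the abdomen of ice-immobilised adults, 5–7 days old, in 0.5 μL acetone. Controls received acetone only. Flies were held at 25 °C, RH >60%, on a 12 h light/dark cycle. Thirty flies per dose, three replicates. Survival was recorded 3 h after treatment. Mortality means inability to move, with recovery checked.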

[2] = system: Drosophila melanogaster; assay: Adulticidal activity against adult Drosophila melanogaster (males/females 1:1 ratio) assessed as mortality at 2 ng/adult measured after 3 hr; assay type: functional, organism-based; method in brief: as §1
[3] = system: Drosophila melanogaster; assay: Adulticidal activity against adult Drosophila melanogaster (males/females 1:1 ratio) assessed as mortality at 1 ng/adult measured after 3 hr; assay type: functional, organism-based
[4] = system: Drosophila melanogaster; assay: Adulticidal activity against adult Drosophila melanogaster (males/females 1:1 ratio) assessed as mortality at 20 ng/adult measured after 3 hr; assay type: functional, organism-based; method in brief: as §1
[5] = system: Drosophila melanogaster; assay: Adulticidal activity against adult Drosophila melanogaster (males/females 1:1 ratio) assessed as mortality at 0.5 ng/adult measured after 3 hr; assay type: functional, organism-based

Structure (SMILES) | LD50 [1] [µg] | Activity [2] | Activity [3] | Activity [4] | Activity [5]
C[C@@H]1CC[C@H]2[C@H](C)CC[C@@H](c3ccoc3)N2C1 [(-)-7-EPI-DEOXYNUPHARIDINE] | 0.9 | – | – | – | –
C=C(C)[C@H]1Cc2c(ccc3c2O[C@@H]2COc4cc(OC)c(OC)cc4[C@@H]2C3=O)O1 [ROTENONE] | 3.68 | – | – | – | –
COc1ccc2c(c1OC)CN1CCc3cc4c(cc3[C@@H]1C2)OCO4 [CANADINE] | 2.5 | – | – | – | –
C[C@H]1CC=CC(=O)O1 [(+)-(6S)-PARASORBIC ACID] | 1.44 | Active | inactive | Active | inactive
